# Assay results reported in PubChem BioAssay AID488782 (The Scripps Research Institute Molecular Screening Center, 2010).
# Calls of active or inactive are those of the source.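 The calls were made as follows: active = concentration giving half-maximal inhibition of the luciferase signal, from the fitted curve, at 5 µM or lower; inactive = half-inhibition concentration above 5 µM.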
# Molecular target: Nuclear receptor subfamily 5 group A member 2 (Homo sapiens) (UniProt O00482)
# Assay: potency against LRH1-driven Cyp19 reporter – cell-based, HEK293T, Cyp19 aromatase-luciferase, luminescence, powder samples, dose response (AID 488782)
# Settings: 20 h
# Summary of the method: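 Assay system: HEK293T cells carrying LRH1 plus Cyp19-luciferase reporter; timing: bulk transfection 24 h before replating, compound exposure 20 h; measured by: luminescence from luciferase reporter; measure: IC50 from sigmoidal fit of DMSO-normalized inhibition; repeats: triplicate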
# Sequence of Nuclear receptor subfamily 5 group A member 2 (Homo sapiens) (O00482 whole entry, looked up): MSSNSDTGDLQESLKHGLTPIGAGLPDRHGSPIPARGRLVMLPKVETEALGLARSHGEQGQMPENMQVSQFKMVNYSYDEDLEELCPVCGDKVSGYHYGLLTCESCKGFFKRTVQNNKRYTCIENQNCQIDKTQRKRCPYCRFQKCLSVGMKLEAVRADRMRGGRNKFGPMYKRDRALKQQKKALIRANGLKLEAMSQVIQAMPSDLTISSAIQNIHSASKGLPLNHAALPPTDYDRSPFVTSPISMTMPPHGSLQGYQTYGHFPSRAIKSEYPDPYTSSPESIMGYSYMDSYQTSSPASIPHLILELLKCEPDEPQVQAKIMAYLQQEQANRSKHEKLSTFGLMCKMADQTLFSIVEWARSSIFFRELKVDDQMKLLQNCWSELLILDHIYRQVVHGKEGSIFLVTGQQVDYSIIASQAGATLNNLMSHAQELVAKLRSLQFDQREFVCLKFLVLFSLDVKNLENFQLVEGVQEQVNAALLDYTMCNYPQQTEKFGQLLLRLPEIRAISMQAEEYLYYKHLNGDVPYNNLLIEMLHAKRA
row,SMILES,IC50
1,O=c1cc(N2CCN(c3cccc(Cl)c3)CC2)[nH]c(=O)n1C1CCCCC1,3700 nM
2,Cn1c(=O)cc(N2CCN(c3cccc(Cl)c3)CC2)[nH]c1=O,1100 nM
3,CCn1c(=O)cc(N2CCN(c3cccc(Cl)c3)CC2)[nH]c1=O,4200 nM
4,O=c1cc(N2CCN(c3ccnc4cc(Cl)ccc34)CC2)[nH]c(=O)n1C1CCCCC1,4000 nM
5,O=c1cc(N2CCN(c3ccccc3)CC2)[nH]c(=O)n1C1CCCCC1,2600 nM
6,O=c1cc(N2CCN(c3cccc(Cl)n3)CC2)[nH]c(=O)n1C1CCCCC1,538 nM
7,O=c1cc(N2CCN(c3nc(-c4ccccc4)ns3)CC2)[nH]c(=O)n1C1CCCCC1,4800 nM
8,O=c1cc(N2CCN(c3cccc(Cl)c3Cl)CC2)[nH]c(=O)n1C1CCCCC1,430 nM
9,O=c1cc(N2CCN(C3CCCCC3)CC2)[nH]c(=O)n1C1CCCCC1,921 nM

# The remaining lines, values ahead:
row,IC50,SMILES
1,1000 nM,CCn1c(=O)cc(N2CCN(c3cccc(C(F)(F)F)c3)CC2)[nH]c1=O
2,570 nM,C=CCn1c(=O)cc(N2CCN(c3cccc(C(F)(F)F)c3)CC2)[nH]c1=O
3,320 nM,O=c1cc(N2CCN(c3cccc(C(F)(F)F)c3)CC2)[nH]c(=O)n1C1CCCCC1
4,110 nM,CC(C)Cn1c(=O)cc(N2CCN(c3cccc(C(F)(F)F)c3)CC2)[nH]c1=O

# Same assay, conditions: 20 h, at 10 µM (top of the series)
row,"fold change, lower = inhibition",SMILES
1,inactive,O=c1cc(N2CCN(Cc3ccc(Cl)cc3)CC2)[nH]c(=O)n1C1CCCCC1
